Measurements collected from several papers.
Compare with care: the assays were run in different laboratories.
Observed: enzyme activity
Action: inhibitor
CDK2: Cyclin-dependent kinase 2 (CDK2, Homo sapiens, UniProt P24941)
CDK2 with cyclin A: Cyclin-dependent kinase 2, with cyclin A (CDK2, Homo sapiens, UniProt P24941)

Compound | target | test | conditions | inhibition
CN1CC(Oc2cnc(C#N)cc2-c2ccn3nc(NC(=O)C4CC4)cc3c2)C1 | Cyclin-dependent kinase 2, with cyclin E (CDK2, Homo sapiens, UniProt P24941) | – | 1 µM | -13%
Cn1cnc(Br)c1C1=CN(c2ncnc3[nH]cnc23)CCS1 | CDK2 | radiometric | 50 nM | 20.5%
CSc1nc(C)c(-c2ccnc(Nc3ccc(N4CCOCC4)cc3)c2)[nH]1 | CDK2 | – | 10 µM | 66.4%
CCCS(=O)(=O)Nc1ccc(F)c(C(=O)c2c[nH]c3ncc(-c4ccc(Cl)cc4)cc23)c1F | CDK2 with cyclin A | – | 1 µM | < 10%
COc1cc(-c2cc(-c3ccc(N4CCNCC4)cc3)cnc2N)cc(OC)c1OC | CDK2 with cyclin A | – | 1 µM | 2%
CN(c1ncccc1CNc1nc(Nc2ccc3c(c2)CC(=O)N3)ncc1C(F)(F)F)S(C)(=O)=O | CDK2 | – | 1 µM | 94.4%
CC/C(=N\NC(=O)NCc1cccc(O)c1)c1ccc(O)c(C)c1O | Cyclin-dependent kinase 2, with cyclin A2 (CDK2, Homo sapiens, UniProt P24941) | – | 0.1 µM | 0.5%
CS(=O)(=O)Nc1cccc(-c2csc(NC(=O)CSc3nc4nccnc4c(=O)n3CCc3ccccc3)n2)c1 | Cyclin-dependent kinase 2, with cyclin O (CDK2, Homo sapiens, UniProt P24941) | – | 10 µM | 8%
CNc1cccc2cc(C(=O)Nc3ccc(C(=O)O)cc3)c(=O)[nH]c12 | CDK2 | – | 10 µM | -0.24%
CN(C)C1CCN(CC#Cc2nn(C3CCCC3)c3nc(NCc4ccccc4)ncc23)C1 (stereo not drawn) | CDK2 with cyclin A | FRET | 0.1 µM | 7%
Cn1cncc1C1=CN(c2ncnc3[nH]cnc23)CCS1 | CDK2 | radiometric | 50 nM | 12.6%
COc1cc2ncnc(Nc3ccc(Oc4ccccc4)cc3C)c2cc1OC | CDK2 with cyclin A | – | 1 µM | -14%
